The values below come from PMC8436581 (Molecular Diversity, 2021).

The subject of test [1] is α-glycosidase. Nature of the test: Enzyme kinetic study. The format is biochemical. The note with it: Lineweaver–Burk plot. The procedure, abridged: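 Double-reciprocal analysis: reciprocal rate (1/V) plotted against reciprocal substrate concentration (1/[S]) at several inhibitor concentrations to assign the inhibition mode; Ki obtained from a secondary plot of inhibitor concentration [I] versus 1/Vi'max.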

Test [2] relates to α-glycosidase. The experiment in a line: In vitro α-glycosidase inhibition assay. The format is biochemical. The note with it: ratio of IC50 values against acarbose.
Test [3] deals with α-glycosidase. The note with it: cited from earlier work.

Entries after “also recorded” stand apart in the source; their conditions may differ. Read-outs that look alike come from different tables or passages of the source.

Regarding `Cc1ccc(-c2ncc(NC(=O)Cn3cc(COc4ccc(-c5nc6ccc(C)cc6[nH]5)cc4)nn3)s2)cc1` [9m, 2-{4-[4-(6-Methyl-1H-1,3-benzodiazol-2-yl)phenoxymethyl]-1H-1,2,3-triazol-1-yl}-N-[2-(4-methylphenyl)-1,3-thiazol-5-yl]acetamide], in the test with α-glycosidase [1], the type of inhibition entry is on record as “uncompetitive inhibitors; also recorded: uncompetitive type of inhibition”.

As for `O=C(Cn1cc(COc2ccc(-c3nc4ccccc4[nH]3)cc2)nn1)Nc1cnc(-c2ccccc2)s1` [9a, 2-{4-[4-(1H-1,3-benzodiazol-2-yl)phenoxymethyl]-1H-1,2,3-triazol-1-yl}-N-(2-phenyl-1,3-thiazol-5-yl)acetamide], in the test on α-glycosidase [2], the “improvement in potency compared to acarbose” value is reported as “around 39 fold”. As for `O=C(Cn1cc(COc2ccc(-c3nc4ccccc4[nH]3)cc2)nn1)Nc1cnc(-c2ccc(Br)cc2)s1` [9c, 2-{4-[4-(1H-1,3-benzodiazol-2-yl)phenoxymethyl]-1H-1,2,3-triazol-1-yl}-N-[2-(4-bromophenyl)-1,3-thiazol-5-yl]acetamide], the type of inhibition result in the test with α-glycosidase [1] is reported as “uncompetitive inhibitors; also recorded: uncompetitive type of inhibition”.

Consider `COc1cc(-c2nc3ccccc3[nH]2)ccc1OCc1cn(CC(=O)Nc2cnc(-c3ccccc3)s2)nn1` [9g, 2-{4-[4-(1H-1,3-benzodiazol-2-yl)-2-methoxyphenoxymethyl]-1H-1,2,3-triazol-1-yl}-N-(2-phenyl-1,3-thiazol-5-yl)acetamide], for which the type of inhibition entry in the test with α-glycosidase [1] was “uncompetitive inhibitors; also recorded: uncompetitive type of inhibition”. By IC50 is commonly meant the concentration that inhibits the measured activity by half. As for `C[C@H]1O[C@H](O[C@H]2[C@H](O)[C@@H](O)[C@@H](O[C@H]3[C@H](O)[C@@H](O)C(O)O[C@@H]3CO)O[C@@H]2CO)[C@H](O)[C@@H](O)[C@@H]1N[C@H]1C=C(CO)[C@@H](O)[C@H](O)[C@H]1O` (stereo partly shown) [Acarbose], the IC50 at α-glycosidase [3] (arylthiazole-pyridine derivatives) was 856.5 ± 5.6 µM; on α-glycosidase [3] (benzimidazole bearing bis-Schiff bases) it was 38.5 µM; at α-glycosidase [3] (benzimidazole-1,2,3-triazole hybrids) it was 750 ± 12.5 µM; at α-glycosidase [3] (benzimidazole-based oxadiazole derivatives), 38.5 ± 0.8 µM; at α-glycosidase [3] (thiourea derivatives bearing benzimidazole), 774 µM. Turning to `COc1cc(-c2nc3ccccc3[nH]2)ccc1OCc1cn(CC(=O)Nc2cnc(-c3ccc(C)cc3)s2)nn1` [9i, 2-{4-[4-(1H-1,3-benzodiazol-2-yl)-2-methoxyphenoxymethyl]-1H-1,2,3-triazol-1-yl}-N-[2-(4-methylphenyl)-1,3-thiazol-5-yl]acetamide], the “improvement in potency compared to acarbose” value in the test with α-glycosidase [2] was found to be 15 fold.
